This note sets out measurements from ChEMBL document CHEMBL3098095, “Synthesis and biological properties of thiazole-analogues of pyochelin, a siderophore of Pseudomonas aeruginosa” (Bioorg Med Chem Lett, 2014).

In general, Ki refers to a measure of affinity in units of concentration, obtained from inhibition or displacement.

Assay [1] addresses T1, Fe(3+)-pyochelin receptor (Pseudomonas aeruginosa (strain ATCC 15692 / PAO1 / 1C / PRS 101 / LMG12228), UniProt P42512).
T1 sequence (P42512 whole entry): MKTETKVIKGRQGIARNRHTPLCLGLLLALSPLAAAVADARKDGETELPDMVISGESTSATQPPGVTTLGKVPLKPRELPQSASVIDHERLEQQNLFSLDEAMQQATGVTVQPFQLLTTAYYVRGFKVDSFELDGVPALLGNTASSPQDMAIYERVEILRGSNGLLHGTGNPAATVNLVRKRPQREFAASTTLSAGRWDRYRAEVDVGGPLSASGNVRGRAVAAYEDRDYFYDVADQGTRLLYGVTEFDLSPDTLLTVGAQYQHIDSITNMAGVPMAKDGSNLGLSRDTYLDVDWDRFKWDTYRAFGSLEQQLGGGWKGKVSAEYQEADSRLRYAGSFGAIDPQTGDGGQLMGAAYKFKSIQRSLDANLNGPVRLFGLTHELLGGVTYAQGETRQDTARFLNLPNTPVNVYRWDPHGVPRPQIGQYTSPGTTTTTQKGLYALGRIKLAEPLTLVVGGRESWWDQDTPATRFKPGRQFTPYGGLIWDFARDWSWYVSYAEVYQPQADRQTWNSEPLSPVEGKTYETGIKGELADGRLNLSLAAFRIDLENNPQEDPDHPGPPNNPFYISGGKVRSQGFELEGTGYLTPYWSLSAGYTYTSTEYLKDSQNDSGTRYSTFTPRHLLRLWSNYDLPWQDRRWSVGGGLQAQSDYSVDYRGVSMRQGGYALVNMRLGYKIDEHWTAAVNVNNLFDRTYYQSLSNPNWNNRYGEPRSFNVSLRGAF
Nature of the assay: Displacement of Pch-55Fe(III) from Pseudomonas aeruginosa PAD07 FptA after 1 hr in presence of CCCP. A digest of the protocol:
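PAD07 P. aeruginosa (mutant lacking pyochelin and pyoverdine), OD600 0.3, held 1 h at 0 °C in 50 mM Tris–HCl pH 8.0 with 200 µM CCCP to block uptake. Tracer 1 nM Pch-55Fe(III) competed by the Fe(III)-loaded compounds over […] range. Inhibition constant (Ki) derived from the competition.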

The test system of another assay is Pseudomonas aeruginosa. As to the kind of experiment: Induction of iron uptake in Pseudomonas aeruginosa PAD07 at 100 nM. It is filed as functional, organism-based. A digest of the protocol: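 PAD07 P. aeruginosa cells lacking endogenous siderophores, OD600 1, incubated at 37 °C with 100 nM of the 55Fe(III)-loaded compound. Aliquots taken at several times were centrifuged, and cell-pellet 55Fe was measured as iron transported. Repeated with the protonophore CCCP at 0 °C to check TonB-dependent uptake versus passive diffusion.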

The structures appear in SMILES notation. Active and inactive are the calls of the source. The rule behind the calls is not given here.

Regarding `COc1ccc(F)cc1-c1nc(C2SC[C@@H](C(=O)O)N2C)cs1` (mixture of isomers), the Ki in assay [1] (read-out: Ki) stood at 1440 nM. In addition, the outcome in the assay with Pseudomonas aeruginosa was inactive.

In the case of `CN1[C@@H]([C@H]2CSC(c3ccccc3O)=N2)SC[C@H]1C(=O)O`, in assay [1] (read-out: Ki), the Ki was found to be 2.2 nM. In addition, the result in the assay with Pseudomonas aeruginosa was Active.

As for `CN1C(c2csc(-c3ccc(N)cc3O)n2)SC[C@H]1C(=O)O` (mixture of isomers), the Ki in assay [1] (read-out: Ki) turned out to be 11.3 nM. Also, the outcome in the assay on Pseudomonas aeruginosa was Active.

For `CN1[C@@H](c2csc(-c3ccccc3O)n2)SC[C@H]1C(=O)O`, in assay [1] (read-out: Ki), the Ki came to 9.8 nM. For the same compound, the result with Pseudomonas aeruginosa was Active.

Regarding `COc1ccc(N)cc1-c1nc(C2SC[C@@H](C(=O)O)N2C)cs1` (mixture of isomers), in assay [1] (read-out: Ki), the Ki came out at 460 nM. Also, the outcome in the assay with Pseudomonas aeruginosa was inactive.

For the compound `COc1cc(O)ccc1-c1nc(C2SC[C@@H](C(=O)O)N2C)cs1` (mixture of isomers), in assay [1], the Ki result was “Not Active”. In addition, the result in the assay with Pseudomonas aeruginosa was inactive.

For `CN1C(c2csc(-c3ccc(O)cc3O)n2)SC[C@H]1C(=O)O` (mixture of isomers), in assay [1] (read-out: Ki), the Ki worked out at 6.5 nM. Also, the outcome in the assay with Pseudomonas aeruginosa was Active.

As for `COc1ccccc1-c1nc(C2SC[C@@H](C(=O)O)N2C)cs1` (mixture of isomers), in assay [1], the Ki entry is “Not Active”. Further, the outcome in the assay on Pseudomonas aeruginosa was inactive.

Regarding `CN1C(c2csc(-c3cc(N)ccc3O)n2)SC[C@H]1C(=O)O` (mixture of isomers), the Ki entry in assay [1] is “Not Active”. In the assay with Pseudomonas aeruginosa, the outcome was inactive.
